Here are results for 167 variants from the RNAGym collection of RNA variant scans (doi:10.1126/science.aae0568).

This sample holds only a part of the variants without activity.

The labels stand for the following.
B1: tRNA (parent)
chain: GUUCCGUUGGCGUAAUGGUAACGCGUCUCCCUCCUAAGGAGAAGACUGCGGGUUCGAGUCCCGUACGGAACG

Variants of B1 are the subject of this series. The series can be described thus: yeast fitness relative to wild type (ratio to wild type); higher = fitter; tRNA-Arg(CCU), competitive growth, 37 C, YPD. An outline of the steps:
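A pool of Saccharomyces cerevisiae strains, each with a tRNA-Arg(CCU) gene variant at the native genomic locus, was competed in YPD at 37°C for 24 hours across six parallel replicates. The variants had been chemically synthesised at a 3% per-site mutation rate over 69 sites, and gene amplicons before and after competition were read by 100-nucleotide paired-end sequencing. Darwinian fitness relative to wild type rested on changes in genotype frequencies. Genotypes required ≥ 100 starting reads, and estimates < 0.5 were set to 0.5.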
Take C5A G10C U26C G39C C61U: the yeast fitness was at most 0.5. As to C5A C30U C62G G68A, the yeast fitness is at most 0.5. Turning to C5A U8C A21G A45C U47G G56C, the yeast fitness was at most 0.5. Regarding C5A U7A, the yeast fitness was 0.636. Turning to C5A U7C, the yeast fitness came to 0.655.

As to C5A G52A G68A, the yeast fitness is at most 0.5. As for C5A U13G C34G A45U, the yeast fitness came to 0.619. To C5G A15C C46U U53G A57C belongs 0.588; to C5A G52C G67U A69U, at most 0.5; to C5A U35C G44A G48C C55G C66G, at most 0.5. The same measure for C5A G12A A45G: 0.551; for C5A C49A U53G: at most 0.5; for C5A U7C C31U: 0.605. For C5A U28A A40U C61G, the yeast fitness was at most 0.5. To C5A U16C U59G C66U belongs 0.533; to C5A C34U A36C A40C C55A C66U, at most 0.5.

As to C5A C34U A40G, the yeast fitness came to 0.727. The same measure for C5A U13A U59A U64G: at most 0.5. C5A U28C G63C: the yeast fitness is 0.534. On to C5A G10C A43G G58C C66G, for which the yeast fitness was at most 0.5. As for C5A G18C G67C, the yeast fitness came out at 0.561. Turning to C5A G17A C49G, the yeast fitness is 0.532. C5A C31A C46G: the yeast fitness was at most 0.5. With C5A U19A C27U C55U, the yeast fitness was at most 0.5. C5A C33A A65U: the yeast fitness was at most 0.5.

As to C5A U13A A70C, the yeast fitness was at most 0.5. As to C5G A14U A43G G67C, the yeast fitness came out at 0.56. To C5A C49U A65U G67C belongs at most 0.5; to C5A C34G A43C, at most 0.5; to C5A G10C G12A G23A U64A, at most 0.5. On to C5G A14U G38C G39C C61U, for which the yeast fitness was at most 0.5. For C5A U47A, the yeast fitness came out at 0.786.

For the variant C5A G39A U59A, the yeast fitness is at most 0.5.

With C5A C31A C46A G50C, the yeast fitness is at most 0.5. Take C5G A14U C24U C55G A70U: the yeast fitness was at most 0.5. As for C5A U54C A65U, the yeast fitness was at most 0.5. For the variant C5A U54G A65U, the yeast fitness was at most 0.5. C5A C31G G51A: the yeast fitness turned out to be 0.577. Take C5A G17C A70C: the yeast fitness is at most 0.5.

On to C5A U47A C55A G68A, for which the yeast fitness is at most 0.5. Regarding C5A G6A U7A A43U G44A C46A G63A G68C A69G, the yeast fitness came out at 0.532. To C5A G9A belongs 0.975. In the case of C5A G9C, the yeast fitness was 0.627.

Regarding C5G A14U C29U C33G A43U U54C, the yeast fitness was at most 0.5. The same measure for C5A U47C G51A A65C: at most 0.5; for C5A G41A A57U: at most 0.5; for C5A G23A C46U G50C C61A A70C: at most 0.5.

For C5G A14C G44C, the yeast fitness was at most 0.5. The same measure for C5A C31G C46A: 0.54; for C5A U19A C66U: 0.66; for C5G A14U G25A G48C C61A C62U: at most 0.5. As for C5A G48A C60A, the yeast fitness was at most 0.5. Consider C5G A14C C29A C31G G56A, for which the yeast fitness was at most 0.5. To C5A G56A belongs 1; to C5A G56C, 0.666; to C5A C33U C61U, at most 0.5. Consider C5A U8C A21G A45C G56C C66U, for which the yeast fitness was at most 0.5. On to C5A U16A A42C, for which the yeast fitness is at most 0.5. For C5A C33U G50A G52C A65C, the yeast fitness is at most 0.5. On to C5A C31U C34U C60G G63A, for which the yeast fitness is at most 0.5. C5A G18C: the yeast fitness turned out to be 0.569. For the variant C5A C34G G58A G67A, the yeast fitness is at most 0.5. As for C5A U13G U32A A42U G52A U54A C60G, the yeast fitness worked out at 0.649.

C5A U7C U59A: the yeast fitness is at most 0.5. For C5A U35C G44A G48C, the yeast fitness was at most 0.5. C5A U19A A20C C24G C34G: the yeast fitness was at most 0.5. Regarding C5A G41A A70G, the yeast fitness stood at 0.604.

Take C5A G23A C24U: the yeast fitness was found to be 0.561.

For the variant C5A G9C U47G G68U, the yeast fitness is at most 0.5. As for C5G A14C A37G G52U C62G, the yeast fitness was at most 0.5.

On to C5A C55A, for which the yeast fitness came out at 0.655. The same measure for C5A C55U: 0.707. For the variant C5A G58C, the yeast fitness came to 0.867. The same measure for C5A G58A: 0.909.

In the case of C5G A14U A37U A45C, the yeast fitness was at most 0.5. Regarding C5A G9A U32C, the yeast fitness is 0.602.

As to C5A C30G C31G U32C G63A, the yeast fitness was at most 0.5. For C5A U13A C30G A69C, the yeast fitness is at most 0.5. Turning to C5A U35G G41A G56A, the yeast fitness is at most 0.5. Take C5A G9C A21U: the yeast fitness is at most 0.5. On to C5G A14C C30U, for which the yeast fitness is at most 0.5. The same measure for C5A G17C: 0.652; for C5A G17A: 0.851. In the case of C5A G9C A36U G50A, the yeast fitness came out at 0.536. C5A G44C U54C: the yeast fitness was found to be 0.556. To C5G A14C C29A C31G U54A A70G belongs 0.531; to C5G A15C C29A C61G, at most 0.5; to C5A U19A A57U, 0.561.

Consider C5A U8C U35C G44A G48C C55G A69U, for which the yeast fitness was at most 0.5. On to C5A U16A G17A A42C, for which the yeast fitness was at most 0.5. As to C5G A14C C30U C49U C61A, the yeast fitness is at most 0.5. With C5A G17A A42G G56A, the yeast fitness was at most 0.5. The same measure for C5G A14G G63C: at most 0.5.

Take C5A U26A: the yeast fitness is 0.717. The same measure for C5G A14C G18A U19C A43G A45C C46U: at most 0.5; for C5A G39C C46G: 0.547; for C5A C34G A37G: at most 0.5. As to C5A C31U U35C A69U, the yeast fitness is 0.539. The same measure for C5G A14U G67A: 0.612; for C5G A15C G48C G68U: at most 0.5; for C5A G12A A45G G67A: at most 0.5. For the variant C5G A14C C29A C31G U54A, the yeast fitness was found to be 0.638. To C5G A14C C29A C31G U54G belongs at most 0.5; to C5G A14C A37G C46U G68C, at most 0.5. Regarding C5A C31U A40G C49U A70U, the yeast fitness was at most 0.5.

Regarding C5A G10C G17A A40U U54A, the yeast fitness was at most 0.5. With C5A U35G G68C, the yeast fitness is at most 0.5.

For the variant C5A G18A A69U, the yeast fitness is at most 0.5. In the case of C5A G38A C49U, the yeast fitness came out at 0.57. Take C5A U16C C33U G63C: the yeast fitness is at most 0.5.

For C5A U8C C11A A15G C27U A42U C61A C62U, the yeast fitness is 0.502. To C5A G25A C33A A40U A69U belongs at most 0.5. As to C5A G17C G25A, the yeast fitness is at most 0.5. With C5A G17A A42G, the yeast fitness was 0.555. The same measure for C5A C34A C46U: 0.553; for C5G A14C A37G A69U: at most 0.5; for C5A U13G C34G C62G: at most 0.5. To C5G A14C G18A A40G C46U C49U U53A belongs at most 0.5. On to C5A G17C C49U A57C, for which the yeast fitness is at most 0.5. In the case of C5A G23C, the yeast fitness worked out at 0.723. In the case of C5A G23A, the yeast fitness was found to be 0.753.

Regarding C5A G12A G50C, the yeast fitness is at most 0.5.

Consider C5A C34G U53A, for which the yeast fitness is at most 0.5. Take C5A G38C A42G: the yeast fitness was 0.582. For the variant C5A G10C U26C, the yeast fitness is 0.518. As to C5G A15C A42C G52A U53A, the yeast fitness was at most 0.5. As to C5A U13C, the yeast fitness stood at 0.926. As to C5A C33G A65U, the yeast fitness was at most 0.5. On to C5A G39A C49U G67A, for which the yeast fitness is at most 0.5. Consider C5G A14C A36C A45C G48A, for which the yeast fitness is at most 0.5. On to C5A G67A A69U, for which the yeast fitness amounted to 0.523. Turning to C5A G48C G51C U53A C66A, the yeast fitness is 0.559. The same measure for C5A G17A A42G U64A: 0.606; for C5A C33U C62A: 0.542. To C5G A14G C33A G56A U59C C61A belongs at most 0.5; to C5G A14U G18A A21U C31U C60U C61U C66G, at most 0.5. As for C5A G12C C34U A37G, the yeast fitness is 0.562. With C5A G17C G58C, the yeast fitness was at most 0.5. For the variant C5A C62U A70C, the yeast fitness was found to be 0.616. Take C5A U13A A45C A69C: the yeast fitness was 0.542. As to C5G A14U C60A, the yeast fitness is at most 0.5. With C5A G44A, the yeast fitness came out at 0.716. The same measure for C5A G44C: 0.8; for C5A G39A G56C: at most 0.5; for C5A G10C U26C G51A: at most 0.5. As to C5A C62U A69C, the yeast fitness is 0.738.

Take C5A C30U U59C C62A: the yeast fitness is at most 0.5. Turning to C5A C31G G56C G58C G63A, the yeast fitness was at most 0.5. C5A G10C G17A A40U U64C: the yeast fitness turned out to be 0.582. As for C5A G67A, the yeast fitness was 0.933.

For the variant C5A U7A G52A G67A, the yeast fitness was at most 0.5. Take C5A G38A C62U: the yeast fitness turned out to be 0.639. To C5A U16G C27U C29U A36U G41A belongs 0.589; to C5A U7C G63C, at most 0.5. The same measure for C5G A15C C22A: 0.627; for C5A G6A: 0.808; for C5A U35G A69C: at most 0.5. As to C5A G48C C62U, the yeast fitness amounted to 0.629.

As to C5A U16C A42U A57G, the yeast fitness was at most 0.5.

With C5A C30U U54A, the yeast fitness was found to be 0.537.

Regarding C5A C31G A37G, the yeast fitness came out at 0.538. Take C5A G12A G18A A69C: the yeast fitness is at most 0.5. C5G A14U U16C G18C U32A C62U: the yeast fitness is at most 0.5. As for C5A G12C U47C, the yeast fitness is at most 0.5. For C5A U16C A21C C33U A40G G63C, the yeast fitness was at most 0.5.

Regarding C5A C31U U35C G50A, the yeast fitness came to 0.565. With C5A G52A G63A, the yeast fitness is at most 0.5.
